ChEMBL document CHEMBL2424622, “Development of amino-pyrimidine inhibitors of c-Jun N-terminal kinase (JNK): kinase profiling guided optimization of a 1,2,3-benzotriazole lead” (Bioorg Med Chem Lett, 2013)

How the values were obtained:
[1] = biological target: T1, Serine/threonine-protein kinase STK11 (Homo sapiens) (UniProt Q15831); test: Competitive binding affinity to LKB1 (unknown origin) at 10 uM in presence of ATP relative to control
T1 sequence (whole entry): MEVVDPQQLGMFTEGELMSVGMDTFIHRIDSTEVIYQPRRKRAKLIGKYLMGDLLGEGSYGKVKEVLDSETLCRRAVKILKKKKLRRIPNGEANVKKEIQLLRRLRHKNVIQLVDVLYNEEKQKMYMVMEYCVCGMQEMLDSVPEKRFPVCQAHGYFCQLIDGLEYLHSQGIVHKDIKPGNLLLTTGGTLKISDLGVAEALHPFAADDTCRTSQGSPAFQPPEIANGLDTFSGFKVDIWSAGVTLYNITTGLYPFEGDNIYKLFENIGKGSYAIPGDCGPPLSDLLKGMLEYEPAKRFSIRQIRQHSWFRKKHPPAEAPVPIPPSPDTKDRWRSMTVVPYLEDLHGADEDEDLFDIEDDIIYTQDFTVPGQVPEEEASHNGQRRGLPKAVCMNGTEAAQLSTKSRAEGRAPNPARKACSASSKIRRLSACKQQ
In short: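 In vitro ATP-site competition binding assay, part of profiling against a diverse panel of 128 kinases. Each compound was tested at a single concentration of 10 µM. Kinome selectivity was summarized as S15 selectivity scores.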

[2] = biological target: T2, Serine/threonine-protein kinase tousled-like 1 (Homo sapiens) (UniProt Q9UKI8); test: Competitive binding affinity to TLK1 (unknown origin) at 10 uM in presence of ATP relative to control
T2 sequence (whole entry): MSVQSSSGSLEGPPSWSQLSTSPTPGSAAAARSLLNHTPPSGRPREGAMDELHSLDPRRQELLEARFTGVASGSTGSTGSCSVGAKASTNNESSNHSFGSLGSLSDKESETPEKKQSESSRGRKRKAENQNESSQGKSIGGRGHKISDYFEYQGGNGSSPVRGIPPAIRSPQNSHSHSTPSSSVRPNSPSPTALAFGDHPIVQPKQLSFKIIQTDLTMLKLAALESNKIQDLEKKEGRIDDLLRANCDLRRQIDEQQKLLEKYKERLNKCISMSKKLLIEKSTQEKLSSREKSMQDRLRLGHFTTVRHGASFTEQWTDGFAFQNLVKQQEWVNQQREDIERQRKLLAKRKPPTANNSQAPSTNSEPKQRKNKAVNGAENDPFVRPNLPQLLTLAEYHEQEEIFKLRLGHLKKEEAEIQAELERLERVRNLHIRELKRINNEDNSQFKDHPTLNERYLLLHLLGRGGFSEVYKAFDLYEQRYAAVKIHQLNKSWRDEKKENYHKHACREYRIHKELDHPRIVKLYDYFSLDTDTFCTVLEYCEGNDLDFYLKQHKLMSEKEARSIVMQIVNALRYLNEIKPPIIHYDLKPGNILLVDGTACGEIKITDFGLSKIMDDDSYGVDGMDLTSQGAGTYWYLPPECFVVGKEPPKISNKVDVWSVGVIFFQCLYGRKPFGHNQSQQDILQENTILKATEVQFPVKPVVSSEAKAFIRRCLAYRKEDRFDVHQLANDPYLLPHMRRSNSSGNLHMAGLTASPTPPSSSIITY

[3] = biological target: T3, Serine/threonine-protein kinase NLK (Homo sapiens) (UniProt Q9UBE8); test: Competitive binding affinity to NLK (unknown origin) at 10 uM in presence of ATP relative to control
T3 sequence (whole entry): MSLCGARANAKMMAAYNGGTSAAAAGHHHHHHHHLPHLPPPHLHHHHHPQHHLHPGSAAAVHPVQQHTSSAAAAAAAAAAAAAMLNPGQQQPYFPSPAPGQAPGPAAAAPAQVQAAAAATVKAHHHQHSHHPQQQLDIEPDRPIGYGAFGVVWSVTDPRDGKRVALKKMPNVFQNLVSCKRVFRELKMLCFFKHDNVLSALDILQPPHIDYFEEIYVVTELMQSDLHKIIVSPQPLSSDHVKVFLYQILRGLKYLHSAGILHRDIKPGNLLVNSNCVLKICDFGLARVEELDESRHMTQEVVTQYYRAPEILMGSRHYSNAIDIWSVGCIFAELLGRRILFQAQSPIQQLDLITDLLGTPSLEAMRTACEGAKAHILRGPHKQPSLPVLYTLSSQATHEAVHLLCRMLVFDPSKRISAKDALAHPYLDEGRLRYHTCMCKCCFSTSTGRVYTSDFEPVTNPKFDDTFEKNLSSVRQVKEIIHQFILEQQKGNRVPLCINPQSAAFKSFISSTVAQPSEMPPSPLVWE

[4] = biological target: T4, Testis-specific serine/threonine-protein kinase 1 (Homo sapiens) (UniProt Q9BXA7); test: Competitive binding affinity to TSSK1 (unknown origin) at 10 uM in presence of ATP relative to control
T4 sequence (whole entry): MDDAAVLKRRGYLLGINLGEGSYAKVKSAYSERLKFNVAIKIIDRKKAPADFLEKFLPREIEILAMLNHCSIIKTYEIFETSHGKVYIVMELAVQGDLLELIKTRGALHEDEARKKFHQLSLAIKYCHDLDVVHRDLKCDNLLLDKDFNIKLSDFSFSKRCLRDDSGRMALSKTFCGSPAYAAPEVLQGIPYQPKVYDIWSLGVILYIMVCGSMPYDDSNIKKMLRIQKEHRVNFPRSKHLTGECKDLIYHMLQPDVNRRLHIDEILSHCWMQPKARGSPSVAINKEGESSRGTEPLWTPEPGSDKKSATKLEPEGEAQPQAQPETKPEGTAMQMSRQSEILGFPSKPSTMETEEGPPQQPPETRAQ

Row | inhibition [1] [%] | inhibition [2] [%] | inhibition [3] [%] | inhibition [4] [%] | Structure (SMILES)
1 | 75 | 90 | 90 | – | O[C@H]1CC[C@H](Nc2nccc(-c3n[nH]c4ccccc34)n2)CC1
2 | < 50 | < 50 | < 50 | < 50 | O[C@H]1CC[C@H](Nc2nccc(-n3ccc4ccccc43)n2)CC1
3 | < 50 | < 50 | < 50 | < 50 | O[C@H]1CC[C@H](Nc2nccc(-n3nnc4ccccc43)n2)CC1
4 | < 50 | < 50 | < 50 | < 50 | O[C@H]1CC[C@H](Nc2nccc(-n3ncc4ccccc43)n2)CC1
